Legend:
[1] = biological target: Histamine H3 receptor (Mus musculus) (UniProt P58406); assay: In vivo effects in mice against H3 receptor on N6-methylhistamine levels in brain (following oral dosing of compound); type: functional, organism-based
How it was run: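 Swiss mice fasted 24 h, dosed orally; decapitated 90 min later and cerebral cortex homogenized in ice-cold 0.4 M perchloric acid. Nτ-methylhistamine measured by radioimmunoassay.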

Histamine H3 receptor [2] = biological target: T1, Histamine H3 receptor (Homo sapiens, UniProt Q9Y5N1); assay: Displacement of [125I]iodoproxyfan from human histamine H3 receptor expressing CHO cells; type: cell-based
Histamine H2 receptor = Histamine H2 receptor (Cavia porcellus, UniProt P47747); assay: Potency at histamine H2 receptor subtype, was tested on guinea pig right atrium; type: tissue-based, Cardiac atrium; settings: read-out: pA2 (converted)
Histamine H3 receptor [3] = biological target: Histamine H3 receptor (Cavia porcellus, UniProt Q9JI35); assay: Potency at histamine H3 receptor subtype, was tested on guinea pig right ileum; type: tissue-based; settings: read-out: pA2 (converted)
Histamine H1 receptor = Histamine H1 receptor (Cavia porcellus, UniProt P31389); assay: Potency at histamine H1 receptor subtype, was tested on guinea pig right ileum; type: tissue-based; settings: read-out: pA2 (converted)
Histamine H3 receptor [4] = biological target: T1, Histamine H3 receptor; assay: biochemical
[5] = biological target: Histamine N-methyltransferase (Rattus norvegicus, UniProt Q01984); assay: Compound was tested against histamine N-methyl-transferase in rat brain [EC 2.1.1.8](relative weak affinity on rat enzyme); type: tissue-based
Histamine N-methyltransferase, sequence (Q01984 whole entry): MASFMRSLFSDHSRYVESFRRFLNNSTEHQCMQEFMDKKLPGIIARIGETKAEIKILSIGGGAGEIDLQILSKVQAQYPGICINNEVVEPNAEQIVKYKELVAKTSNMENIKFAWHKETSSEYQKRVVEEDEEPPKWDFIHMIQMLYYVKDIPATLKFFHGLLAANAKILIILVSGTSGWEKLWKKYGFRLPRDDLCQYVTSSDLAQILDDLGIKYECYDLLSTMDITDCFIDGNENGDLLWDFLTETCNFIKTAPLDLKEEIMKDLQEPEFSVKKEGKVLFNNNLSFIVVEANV

Histamine H3 receptor (Mus musculus), sequence (P58406 whole entry): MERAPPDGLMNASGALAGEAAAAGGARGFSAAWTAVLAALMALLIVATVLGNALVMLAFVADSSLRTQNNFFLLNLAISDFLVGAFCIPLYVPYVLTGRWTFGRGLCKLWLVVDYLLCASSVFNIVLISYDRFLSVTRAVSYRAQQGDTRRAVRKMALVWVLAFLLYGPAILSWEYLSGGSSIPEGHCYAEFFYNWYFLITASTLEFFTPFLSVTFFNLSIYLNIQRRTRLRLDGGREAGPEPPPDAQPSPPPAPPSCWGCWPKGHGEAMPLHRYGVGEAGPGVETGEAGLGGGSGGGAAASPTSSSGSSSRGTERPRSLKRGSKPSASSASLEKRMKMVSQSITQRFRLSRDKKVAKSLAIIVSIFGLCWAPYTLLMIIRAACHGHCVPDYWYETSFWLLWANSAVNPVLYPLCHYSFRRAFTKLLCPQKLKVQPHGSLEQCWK
Histamine H2 receptor, sequence (P47747 whole entry): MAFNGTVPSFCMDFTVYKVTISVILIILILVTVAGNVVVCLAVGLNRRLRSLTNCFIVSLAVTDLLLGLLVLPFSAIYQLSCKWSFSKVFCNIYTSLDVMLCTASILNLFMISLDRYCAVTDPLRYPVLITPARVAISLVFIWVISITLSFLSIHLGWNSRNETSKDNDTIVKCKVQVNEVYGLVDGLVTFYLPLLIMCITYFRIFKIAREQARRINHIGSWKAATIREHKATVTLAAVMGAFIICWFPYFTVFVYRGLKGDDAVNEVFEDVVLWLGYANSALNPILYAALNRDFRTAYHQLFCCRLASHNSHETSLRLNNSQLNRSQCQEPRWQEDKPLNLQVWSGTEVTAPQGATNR
Histamine H1 receptor, sequence (P31389 whole entry): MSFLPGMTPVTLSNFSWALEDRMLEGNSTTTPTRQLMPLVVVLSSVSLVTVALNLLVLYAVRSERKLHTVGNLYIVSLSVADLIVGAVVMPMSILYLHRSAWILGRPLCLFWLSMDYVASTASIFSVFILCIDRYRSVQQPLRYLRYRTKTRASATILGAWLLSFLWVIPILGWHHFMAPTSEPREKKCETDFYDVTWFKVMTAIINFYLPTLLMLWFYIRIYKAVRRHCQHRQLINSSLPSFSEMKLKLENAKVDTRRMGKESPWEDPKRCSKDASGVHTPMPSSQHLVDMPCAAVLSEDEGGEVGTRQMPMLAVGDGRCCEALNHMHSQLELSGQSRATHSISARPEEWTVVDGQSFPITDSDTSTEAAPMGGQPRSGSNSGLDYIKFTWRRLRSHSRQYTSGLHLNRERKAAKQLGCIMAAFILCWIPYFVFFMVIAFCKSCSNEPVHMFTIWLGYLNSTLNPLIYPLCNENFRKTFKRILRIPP
T1 sequence (Q9Y5N1 whole entry): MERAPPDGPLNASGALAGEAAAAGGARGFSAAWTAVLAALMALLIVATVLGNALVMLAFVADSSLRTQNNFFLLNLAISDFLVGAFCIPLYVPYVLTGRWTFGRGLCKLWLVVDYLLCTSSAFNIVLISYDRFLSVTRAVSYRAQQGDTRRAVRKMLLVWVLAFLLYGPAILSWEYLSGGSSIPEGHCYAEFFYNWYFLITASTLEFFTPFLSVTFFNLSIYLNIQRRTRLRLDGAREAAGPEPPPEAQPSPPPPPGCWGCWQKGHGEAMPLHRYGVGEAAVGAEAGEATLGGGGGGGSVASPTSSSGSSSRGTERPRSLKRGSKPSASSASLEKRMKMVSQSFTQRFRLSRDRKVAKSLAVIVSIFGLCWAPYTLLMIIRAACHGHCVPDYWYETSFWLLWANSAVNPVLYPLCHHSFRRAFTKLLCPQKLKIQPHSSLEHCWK
Histamine H3 receptor (Cavia porcellus, UniProt Q9JI35), sequence (Q9JI35 whole entry): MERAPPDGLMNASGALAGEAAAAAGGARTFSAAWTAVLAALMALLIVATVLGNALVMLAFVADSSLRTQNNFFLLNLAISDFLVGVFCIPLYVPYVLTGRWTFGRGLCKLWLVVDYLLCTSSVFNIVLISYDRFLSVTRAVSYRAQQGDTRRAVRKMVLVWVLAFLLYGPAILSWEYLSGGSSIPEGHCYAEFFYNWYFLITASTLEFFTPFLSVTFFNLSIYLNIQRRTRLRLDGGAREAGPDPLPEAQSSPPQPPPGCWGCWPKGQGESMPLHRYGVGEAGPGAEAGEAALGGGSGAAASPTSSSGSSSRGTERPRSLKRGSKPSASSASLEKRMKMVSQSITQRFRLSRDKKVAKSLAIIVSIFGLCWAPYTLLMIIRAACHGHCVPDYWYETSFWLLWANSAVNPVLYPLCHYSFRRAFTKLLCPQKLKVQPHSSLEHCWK

Row | ED50 [1] | Ki (Histamine H3 receptor [2]) | SMILES | further results
1 | 30 mg/kg | 227 nM | c1ccc(OCc2ccc(CN3CCCCC3)cc2)cc1 | –
2 | 30 mg/kg | 890 nM | c1ccc(CCc2ccc(OCc3ccc(CN4CCCCC4)cc3)cc2)cc1 | –
3 | 10 mg/kg | 88 nM | CCCOc1ccc(OCc2ccc(CN3CCCCC3)cc2)cc1 | –
4 | > 10 mg/kg | 238 nM | c1ccc(Cc2ccc(OCc3ccc(CN4CCCCC4)cc3)cc2)cc1 | –
5 | 2.2 mg/kg | 163 nM | CCc1ccc(OCc2ccc(CN3CCCCC3)cc2)cc1 | –
6 | 1.8 mg/kg | – | Cc1ccc(OCc2ccc(CN3CCCCC3)cc2)cc1 | –
7 | > 10 mg/kg | 107 nM | Ic1ccc(OCc2ccc(CN3CCCCC3)cc2)cc1 | –
8 | > 10 mg/kg | 761 nM | C(=C\c1ccc(OCc2ccc(CN3CCCCC3)cc2)cc1)/c1ccccc1 | –
9 | > 10 mg/kg | 530 nM | c1ccc(Oc2ccc(OCc3ccc(CN4CCCCC4)cc3)cc2)cc1 | –
10 | 10 mg/kg | 90 nM | c1ccc(NCc2ccc(OCc3ccc(CN4CCCCC4)cc3)cc2)cc1 | –
11 | > 10 mg/kg | 124 nM | Clc1ccc(OCc2ccc(CN3CCCCC3)cc2)cc1 | –
12 | > 30 mg/kg | 550 nM | c1ccc(COc2ccc(OCc3ccc(CN4CCCCC4)cc3)cc2)cc1 | –
13 | 20 mg/kg | 119 nM | COc1ccc(OCc2ccc(CN3CCCCC3)cc2)cc1 | –

Second part, the compound before the results:

Row | SMILES | ED50 [1] | Ki (Histamine H3 receptor [2]) | further results
14 | Cc1cccc(OCc2ccc(CN3CCCCC3)cc2)c1 | 20 mg/kg | 334 nM | –
15 | CO/N=C(\C)c1ccc(OCc2ccc(CN3CCCCC3)cc2)cc1 | 6.4 mg/kg | 129 nM | Kb (Histamine H2 receptor): 3980 nM; Kb (Histamine H3 receptor [3]): 288 nM; Kb (Histamine H1 receptor): 3470 nM
16 | CCN(CC)Cc1ccc(COc2ccc(C(C)=O)cc2)cc1 | 3.4 mg/kg | 91 nM | –
17 | CCCCc1ccc(OCc2ccc(CN3CCCCC3)cc2)cc1 | 2.8 mg/kg | 169 nM | –
18 | Brc1ccc(OCc2ccc(CN3CCCCC3)cc2)cc1 | > 10 mg/kg | 114 nM | –
19 | c1cc(CN2CCCCC2)ccc1COc1ccc2c(c1)CCCC2 | 3.5 mg/kg | 92 nM | –
20 | CCCc1ccc(OCc2ccc(CN3CCCCC3)cc2)cc1 | 4.3 mg/kg | 257 nM | –
21 | CC(=O)c1ccc(OCc2ccc(CN3CCCCCC3)cc2)cc1 | 4.3 mg/kg | 37 nM | Kb (Histamine H3 receptor [3]): 30.9 nM
22 | Fc1cc(OCc2ccc(CN3CCCCC3)cc2)ccc1Cl | > 10 mg/kg | 95 nM | –
23 | CCCCCc1ccc(OCc2ccc(CN3CCCCC3)cc2)cc1 | 3 mg/kg | – | –
24 | c1cc(CN2CCCCC2)ccc1COc1ccc(C2CCCC2)cc1 | 3.1 mg/kg | 201 nM | –
25 | c1cc(CN2CCCCC2)ccc1COc1ccc(CN2CCCCC2)cc1 | 9.6 mg/kg | 2.8 nM | Kb (Histamine H3 receptor [3]): 38 nM
26 | Fc1ccc(OCc2ccc(CN3CCCCC3)cc2)cc1 | 15 mg/kg | 123 nM | –
27 | O=C(c1ccc(OCc2ccc(CN3CCCCC3)cc2)cc1)C1CCCC1 | 2.8 mg/kg | 157 nM | Kb (Histamine H3 receptor [3]): 30.9 nM
28 | Cc1cc(OCc2ccc(CN3CCCCC3)cc2)ccc1Cl | > 10 mg/kg | 42 nM | –
29 | FC(F)(F)c1ccc(OCc2ccc(CN3CCCCC3)cc2)cc1 | > 10 mg/kg | 125 nM | –
30 | O=C(c1ccc(OCc2ccc(CN3CCCCC3)cc2)cc1)C1CC1 | 5.9 mg/kg | 66 nM | –
31 | C/C(=N\O)c1ccc(OCc2ccc(CN3CCCCC3)cc2)cc1 | 5 mg/kg | 55 nM | Kb (Histamine H2 receptor): 14100 nM; Kb (Histamine H3 receptor [3]): 85.1 nM; Kb (Histamine H1 receptor): 7940 nM
32 | Clc1ccc(OCc2ccc(CN3CCCCC3)cc2)cc1Cl | > 10 mg/kg | 167 nM | –
33 | Cc1ccc(OCc2ccc(CN3CCCCC3)cc2)cc1C | 4.8 mg/kg | 149 nM | –
34 | CC(=O)c1ccc(OCc2ccc(CN3CCCC3)cc2)cc1 | 1.9 mg/kg | 26 nM | Kb (Histamine H2 receptor): 7760 nM; Kb (Histamine H3 receptor [3]): 18.2 nM; Kb (Histamine H1 receptor): 9330 nM
35 | O=[N+]([O-])c1ccc(OCCCCCN2CCCC2)cc1 | 1.1 mg/kg | – | Ki (Histamine H3 receptor [4]): 39 nM
36 | CC(=O)c1ccc(OCc2ccc(CN3CCCCC3)cc2)cc1 | 3.9 mg/kg | 84 nM | Kb (Histamine H2 receptor): 10200 nM; Kb (Histamine H3 receptor [3]): 61.7 nM; IC50 [5]: 10400 nM; Kb (Histamine H1 receptor): 4570 nM
37 | c1cn(-c2ccc(OCc3ccc(CN4CCCCC4)cc3)cc2)cn1 | 4 mg/kg | 27 nM | Kb (Histamine H3 receptor [3]): 15.8 nM
38 | CC(C)c1ccc(OCc2ccc(CN3CCCCC3)cc2)cc1 | 3 mg/kg | 253 nM | –
39 | c1cc(CN2CCCCC2)ccc1COc1ccc2c(c1)CCC2 | 1.9 mg/kg | 87 nM | –
40 | CC(=O)c1ccc(OCCCc2c[nH]cn2)cc1 | 0.24 mg/kg | 87 nM | –
